# Measured values of several laboratories.
# Protocols differ between the studies behind these lines.
# Target: Carbonic anhydrase 9 (CA9, Homo sapiens, UniProt Q16790)
# Observed: enzyme activity
# Mode: inhibitor
Structure (SMILES),technique,measurement,value
NS(=O)(=O)c1ccc(CCNC2=NS(=O)(=O)c3ccc(Cl)cc3N2)cc1,stopped-flow,Ki,37.2 nM
Cn1cc(-c2cccc3oc(C(=O)NC4CCCN(CC(=O)Nc5ccc(S(N)(=O)=O)cc5)C4)cc23)nn1 (stereo not shown),,IC50,30.2 nM
NS(=O)(=O)c1ccc(-n2nccc2-c2ccc(N3CCOCC3)cc2)cc1,,Ki,245 nM
Cc1ccc(C(=O)Nc2ccc(C(=O)Nc3cccc(S(N)(=O)=O)c3)cc2)s1,,IC50,409 nM
COc1ccc(C(=O)/C=C/c2cccc3ccccc23)cc1S(N)(=O)=O,,Ki,1640 nM
NS(=O)(=O)c1ccc(-n2nccc2-c2ccc(N3CCCCC3)cc2)cc1,,Ki,227 nM
COc1cc(/C=C2/SC(Nc3ccc(S(N)(=O)=O)cc3)=NC2=O)cc(OC)c1OC,,IC50,39.5 nM
Cc1ccc(-c2ccc(Nc3ccc(S(N)(=O)=O)cc3)nn2)cc1S(=O)(=O)N1CCCCC1,,IC50,7.94 nM
NS(=O)(=O)c1ccc(NC2=NC(=O)/C(=C\c3ccc(O)cc3)S2)cc1,,IC50,203 nM
COc1ccc(C(=O)/C=C/c2cc3c(cc2Br)OCO3)cc1S(N)(=O)=O,,Ki,8170 nM
